From ChEMBL document CHEMBL4002637, “Synthesis, characterization, in vitro SAR and in vivo evaluation of N,N'bisnaphthylmethyl 2-alkyl substituted imidazolium salts against NSCLC” (Bioorg Med Chem Lett, 2017)
Activity calls are given as the source filed them. The calls are words filed in the database; no cut-off is given here.

Key:
NCI-H460 [1] = experiment: Antiproliferative activity against human NCI-H460 cells using 1% DMSO/water compound formulation after 72 hrs by MTT assay; format: functional, cell-based; conditions: NCI-H460, 72 h
Summary of the method: (§1)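 MTT anti-proliferation on NSCLC lines. Compounds dissolved in DMSO, diluted with water to 1% DMSO, then into growth medium (max 0.032% DMSO on cells); or dissolved in 10% (w/v) 2-HPβCD in water, then diluted (max 0.008% w/w 2-HPβCD in wells; vehicle controls at 0.008%). IC50 = concentration giving 50% loss of viability versus control cells. Cisplatin dissolved in water with stirring.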

NCI-H1975 [2] = experiment: Antiproliferative activity against human NCI-H1975 cells using 10% 2-HPbetaCD compound formulation after 72 hrs by MTT assay; format: functional, cell-based; conditions: NCI-H1975, 72 h; summary of the method: as §1
A549 [3] = experiment: Antiproliferative activity against human A549 cells using 10% 2-HPbetaCD compound formulation after 72 hrs by MTT assay; format: functional, cell-based; conditions: A549, 72 h; summary of the method: as §1
[4] = Aqueous solubility of the compound in water; format: physicochemical; conditions: buffer
[5] = Solubility of the compound in 1% DMSO/water solution; format: physicochemical; conditions: buffer
NCI-H1975 [6] = experiment: Potency index, ratio of compound cisplatin IC50 to compound IC50 for human NCI-H1975 cells using 1% DMSO/water compound formulation; format: functional
NCI-H1975 [7] = experiment: Potency index, ratio of compound cisplatin IC50 to compound IC50 for human NCI-H1975 cells using 10% 2-HPbetaCD compound formulation; format: functional
A549 [8] = experiment: Growth inhibition of human A549 cells assessed as cell growth at 10 uM after 24 hrs by SRB assay relative to control; format: functional; conditions: A549, 24 h, read-out: Activity
Summary of the method: (§2)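 NCI DTP one-dose screen: cells plated at density set by doubling rate, incubated overnight, then exposed to compound at 10 μM for 24 hours. Growth percentage from protein density at end versus start of experiment, relative to initial cell number.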

NCI-H460 [9] = experiment: Growth inhibition of human NCI-H460 cells assessed as cell growth at 10 uM after 24 hrs by SRB assay relative to control; format: functional; conditions: NCI-H460, 24 h, read-out: Activity; summary of the method: as §2
NCI-H522 = experiment: Growth inhibition of human NCI-H522 cells assessed as cell growth at 10 uM after 24 hrs by SRB assay relative to control; format: functional; conditions: NCI-H522, 24 h, read-out: Activity; summary of the method: as §2
A549 [10] = experiment: Growth inhibition of human A549 cells after 24 hrs by SRB assay; format: functional; conditions: A549, 24 h
EKVX = experiment: Growth inhibition of human EKVX cells after 24 hrs by SRB assay; format: functional
HOP-92 = experiment: Growth inhibition of human HOP92 cells after 24 hrs by SRB assay; format: functional; conditions: HOP-92, 24 h
NCI-H226 = experiment: Growth inhibition of human NCI-H226 cells after 24 hrs by SRB assay; format: functional; conditions: NCI-H226, 24 h
NCI-H23 = experiment: Growth inhibition of human NCI-H23 cells after 24 hrs by SRB assay; format: functional; conditions: NCI-H23, 24 h
NCI-H460 [11] = experiment: Growth inhibition of human NCI-H460 cells after 24 hrs by SRB assay; format: functional; conditions: NCI-H460, 24 h
NCI-H460 [12] = experiment: Induction of apoptosis in human NCI-H460 cells assessed as morphological changes at 40 uM up to 3 hrs by Annexin V-FITC/propidium iodide staining based fluorescence microscopic method; format: functional, cell-based
NCI-H460 [13] = experiment: Induction of apoptosis in human NCI-H460 cells at 40 uM up to 1 hr using 1% DMSO/water compound formulation by Annexin V-FITC/propidium iodide staining based fluorescence microscopic method; format: functional, cell-based
NCI-H460 [14] = experiment: Induction of apoptosis in human NCI-H460 cells at 40 uM up to 12 hrs using 10% 2HPbetaCD/water compound formulation by Annexin V-FITC/propidium iodide staining based fluorescence microscopic method; format: functional, cell-based
Summary of the method: (§3)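 Annexin V-FITC/propidium iodide staining of H460 cells in 6-well plates. Compound given in 10% (w/v) 2-HPβCD aqueous solution. Imaged at 12, 14, 17 and 20 h with 20× objective as merged transmitted, green and red channels. Controls: 2-HPβCD and cisplatin, 20 h.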

NCI-H460 [15] = experiment: Induction of apoptosis in human NCI-H460 cells assessed as blebbing at 40 uM up to 6 hrs using 1% DMSO/water compound formulation by Annexin V-FITC/propidium iodide staining based fluorescence microscopic method; format: functional, cell-based
NCI-H460 [16] = experiment: Induction of apoptosis in human NCI-H460 cells assessed as blebbing at 40 uM after 14 hrs using 10% 2HPbetaCD/water compound formulation by Annexin V-FITC/propidium iodide staining based fluorescence microscopic method; format: functional, cell-based; summary of the method: as §3
Bos taurus [17] = species on record: Bos taurus; experiment: Binding affinity to calf thymus DNA assessed as increase in viscosity at 10 to 70 uM using 1% DMSO/water compound formulation by Ostwald viscometric method
Bos taurus [18] = species on record: Bos taurus; experiment: Binding affinity to calf thymus DNA assessed as increase in viscosity at 10 to 70 uM using 10% 2HPbetaCD/water compound formulation by Ostwald viscometric method
NCI-H460 [19] = experiment: Disruption of mitochondrial membrane potential in human NCI-H460 cells at 40 uM up to 1 hr […] by JC1/DAPI staining based confocal microscopic method; format: functional, cell-based
Mus musculus [20] = experiment: Acute toxicity in C57BL/6 mouse assessed as weight loss at 20 mg/kg, ip administered as 20% 2HPbetaCD formulation; format: organism-based; conditions: in vivo
Summary of the method: (§4)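 Female/male not stated; C57BL/6 mice received 20 mg/kg IP on day zero in 100 μL of 20% (w/v) 2-HPβCD, then a second 15 mg/kg IP dose on day fourteen. Vehicle controls got 100 μL of 20% 2-HPβCD IP on days 0, 7, 14, 21, 25 and 29. Body weight and behaviour were monitored throughout, with survival plotted Kaplan-Meier.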

Mus musculus [21] = experiment: Acute toxicity in C57BL/6 mouse assessed as weight regain at 20 mg/kg, ip administered as 20% 2HPbetaCD formulation measured on day 4 to 14 post dose; format: organism-based; conditions: in vivo; summary of the method: as §4
Mus musculus [22] = experiment: Acute toxicity in C57BL/6 mouse assessed as weight loss at 20 mg/kg, ip administered as 20% 2HPbetaCD formulation on day 1 followed by redosing with 15 mg/kg, ip on day 14 relative to control; format: organism-based; conditions: in vivo
Summary of the method: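 C57BL/6 mice given IP 100 μL of 20 mg/kg (based on 20 g mean mass) in 20% w/v 2-HPβCD on day 0, then 15 mg/kg on day 14. Vehicle mice received 2-HPβCD on days 0, 7, 14, 21, 25 and 29. Body weight, behaviour and survival monitored.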

Mus musculus [23] = experiment: Acute toxicity in C57BL/6 mouse assessed as lethargic movement at 20 mg/kg, ip administered as 20% 2HPbetaCD formulation on day 1 followed by redosing with 15 mg/kg, ip on day 14 measured on day 15 post first dose; format: organism-based; conditions: in vivo; summary of the method: as §4
[24] = read-out: LC50 (the source's name)

SMILES: CCc1n(Cc2ccc3ccccc3c2)cc[n+]1Cc1ccc2ccccc2c1.[Br-]
- IC50 (NCI-H460 [1]): 920 nM
- IC50 (NCI-H1975 [2]): 560 nM
- IC50 (A549 [3]): 2340 nM
- solubility [4]: < 500 µg/mL
- solubility [5]: Soluble
- Ratio IC50 (NCI-H1975 [6]): 15
- Ratio IC50 (NCI-H1975 [7]): 17
- growth at 10 µM (A549 [8]): 28.5%
- growth at 10 µM (NCI-H460 [9]): 5.54%
- growth at 10 µM (NCI-H522): -25.4%
- GI50 (A549 [10]): 2590 nM
- TGI (A549 [10]): 13900 nM
- CC50 (A549 [10]; [24]): 57900 nM
- GI50 (EKVX): 766 nM
- LC50 (EKVX): 35800 nM
- TGI (EKVX): 5550 nM
- GI50 (HOP-92): 338 nM
- TGI (HOP-92): 1770 nM
- CC50 (HOP-92; [24]): 1770 nM
- GI50 (NCI-H226): 1080 nM
- LC50 (NCI-H226): 3820 nM
- TGI (NCI-H226): 3820 nM
- GI50 (NCI-H23): 396 nM
- TGI (NCI-H23): 2020 nM
- CC50 (NCI-H23; [24]): 2020 nM
- GI50 (NCI-H460 [11]): 724 nM
- TGI (NCI-H460 [11]): 2150 nM
- CC50 (NCI-H460 [11]; [24]): 2150 nM
- Activity (NCI-H460 [12]): inactive
- Activity (NCI-H460 [13]): Active
- Activity (NCI-H460 [14]): inactive
- Activity (NCI-H460 [15]): Active
- Activity (NCI-H460 [16]): Active
- Activity (Bos taurus [17]): inactive
- Activity (Bos taurus [18]): inactive
- Activity (NCI-H460 [19]): Active
- Activity (Mus musculus [20]): Toxic
- Activity (Mus musculus [21]): Toxic
- Activity (Mus musculus [22]): 6%
- Activity (Mus musculus [23]): Toxic
